From ChEMBL document CHEMBL4321820, “Identification and Optimization of Mechanism-Based Fluoroallylamine Inhibitors of Lysyl Oxidase-like 2/3” (J Med Chem, 2019)

What was measured:
Mus musculus = experiment: Effect on plasma ALT level in CCl4-induced BALB/c mouse model of liver fibrosis at 5 to 15 mg/kg, po administered once daily at week 4 to 6; format: ADME, organism-based; details: in vivo
In short: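 CCl4 liver fibrosis in female BALB/c mice: CCl4 i.p. (1 mL/kg 25% in olive oil) twice weekly for 6 weeks, sacrifice 48 h after final injection. Oral once-daily dosing weeks 1-6 or weeks 4-6; imatinib 50 mg/kg daily weeks 1-6. ALT and AST measured in plasma.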

Lysyl oxidase homolog 2 [1] = target: T1, Lysyl oxidase homolog 2 (Homo sapiens, UniProt Q9Y4K0); experiment: Inhibition of LOXL2 in human IMR90 cells using putrescine as substrate preincubated with enzyme for 30 mins followed by substrate addition and measured every 2.5 mins for 30 mins by Amplex-Red oxidation assay; format: cell-based
T1 sequence (Q9Y4K0 whole entry): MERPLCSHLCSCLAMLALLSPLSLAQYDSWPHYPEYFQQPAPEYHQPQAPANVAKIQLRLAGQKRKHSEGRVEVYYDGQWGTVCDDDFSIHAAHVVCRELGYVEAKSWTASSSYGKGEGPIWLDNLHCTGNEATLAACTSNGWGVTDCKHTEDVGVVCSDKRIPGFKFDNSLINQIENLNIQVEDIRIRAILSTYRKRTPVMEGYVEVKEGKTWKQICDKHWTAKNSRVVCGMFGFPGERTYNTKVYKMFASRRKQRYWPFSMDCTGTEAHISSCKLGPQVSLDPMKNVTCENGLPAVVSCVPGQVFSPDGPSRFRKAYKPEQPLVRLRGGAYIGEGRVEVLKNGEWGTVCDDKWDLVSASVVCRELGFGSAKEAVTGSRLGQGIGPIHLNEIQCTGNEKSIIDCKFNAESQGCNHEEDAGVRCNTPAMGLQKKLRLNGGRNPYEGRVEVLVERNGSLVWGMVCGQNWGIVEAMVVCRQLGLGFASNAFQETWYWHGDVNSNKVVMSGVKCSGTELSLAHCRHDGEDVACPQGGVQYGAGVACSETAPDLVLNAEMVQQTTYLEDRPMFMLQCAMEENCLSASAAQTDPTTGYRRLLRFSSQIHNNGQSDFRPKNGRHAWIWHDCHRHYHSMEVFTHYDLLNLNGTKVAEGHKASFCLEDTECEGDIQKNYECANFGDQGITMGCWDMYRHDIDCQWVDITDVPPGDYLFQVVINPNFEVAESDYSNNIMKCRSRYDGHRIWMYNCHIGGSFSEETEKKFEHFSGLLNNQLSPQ
In short: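 IMR90 fibroblasts grown in MEM/10% FBS to 80% confluence, then 48-72 h in phenol-red-free 0.1% FBS medium. Conditioned medium concentrated 40-fold (10 kDa). LOX and LOXL2 separated on a 50 kDa filter in 6 M urea/borate, then diluted back to 1.2 M urea. Preincubated 30 min at 37 °C with compound; Amplex Red/HRP/putrescine readout every 2.5 min over 30 min.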

Lysyl oxidase homolog 2 [2] = target: T2, Lysyl oxidase homolog 2 (Rattus norvegicus, UniProt B5DF27); experiment: Inhibition of recombinant rat LOLX2 using putrescine as substrate preincubated with enzyme for 30 mins followed by substrate addition and measured every 2.5 mins for 30 mins by Amplex-Red oxidation assay
T2 sequence (B5DF27 whole entry): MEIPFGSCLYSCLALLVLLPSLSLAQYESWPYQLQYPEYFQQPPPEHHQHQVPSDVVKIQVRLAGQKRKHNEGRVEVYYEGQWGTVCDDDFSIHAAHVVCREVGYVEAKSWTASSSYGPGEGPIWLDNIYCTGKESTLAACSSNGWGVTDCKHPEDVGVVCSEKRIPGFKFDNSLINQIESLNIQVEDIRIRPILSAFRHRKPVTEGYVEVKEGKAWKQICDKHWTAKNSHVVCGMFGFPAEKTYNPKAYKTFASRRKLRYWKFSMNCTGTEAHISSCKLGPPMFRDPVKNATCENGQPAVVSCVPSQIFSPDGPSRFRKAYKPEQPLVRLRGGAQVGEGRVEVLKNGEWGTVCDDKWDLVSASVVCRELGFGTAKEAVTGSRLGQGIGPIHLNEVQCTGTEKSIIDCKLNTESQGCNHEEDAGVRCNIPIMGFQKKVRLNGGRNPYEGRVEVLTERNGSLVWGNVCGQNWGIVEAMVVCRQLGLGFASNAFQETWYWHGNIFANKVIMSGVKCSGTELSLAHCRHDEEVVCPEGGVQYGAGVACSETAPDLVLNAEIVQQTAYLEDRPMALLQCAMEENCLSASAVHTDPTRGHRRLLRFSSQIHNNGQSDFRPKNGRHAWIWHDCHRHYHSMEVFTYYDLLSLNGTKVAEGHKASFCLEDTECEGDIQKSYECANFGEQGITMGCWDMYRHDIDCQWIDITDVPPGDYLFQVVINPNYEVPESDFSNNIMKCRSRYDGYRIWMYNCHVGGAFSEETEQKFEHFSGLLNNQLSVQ

Lysyl oxidase homolog 1 = target: T3, Lysyl oxidase homolog 1 (Homo sapiens, UniProt Q08397); experiment: Inhibition of recombinant human LOXL1 using putrescine as substrate preincubated with enzyme for 30 mins followed by substrate addition and measured every 2.5 mins for 30 mins by Amplex-Red oxidation assay
T3 sequence (Q08397 whole entry): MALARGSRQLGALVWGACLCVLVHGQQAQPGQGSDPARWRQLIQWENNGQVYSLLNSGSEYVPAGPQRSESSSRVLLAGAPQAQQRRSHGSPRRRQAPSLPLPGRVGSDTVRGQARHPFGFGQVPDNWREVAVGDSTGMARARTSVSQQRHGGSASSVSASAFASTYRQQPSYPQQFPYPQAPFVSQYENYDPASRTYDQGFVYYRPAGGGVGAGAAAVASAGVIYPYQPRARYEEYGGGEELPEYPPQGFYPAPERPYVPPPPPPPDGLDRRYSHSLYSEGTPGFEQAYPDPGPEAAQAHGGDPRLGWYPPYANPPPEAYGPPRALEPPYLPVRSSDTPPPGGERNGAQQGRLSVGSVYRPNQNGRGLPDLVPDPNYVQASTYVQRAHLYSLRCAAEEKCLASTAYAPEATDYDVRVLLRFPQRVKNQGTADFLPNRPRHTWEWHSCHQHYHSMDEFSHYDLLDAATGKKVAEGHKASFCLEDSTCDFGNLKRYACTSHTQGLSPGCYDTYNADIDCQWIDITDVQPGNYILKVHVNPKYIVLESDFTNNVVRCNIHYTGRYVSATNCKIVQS
In short: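 Recombinant human LOXL1 expressed and purified from cDNA; 30 min preincubation with compound at 37 °C in urea/borate buffer, then Amplex Red/HRP with 10 mM putrescine; H2O2 fluorescence read every 2.5 min for 30 min at 37 °C.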

[3] = Stability in rat plasma assessed as half life; format: ADME, cell-free
[4] = Stability in dog microsomes assessed as half life; format: ADME, Canis lupus familiaris, Microsome
[5] = Oral bioavailability in rat; format: ADME, organism-based; details: in vivo
[6] = Oral bioavailability in mouse; format: ADME, organism-based; details: in vivo
[7] = Stability in rat plasma assessed as half life
[8] = Stability in human plasma assessed as half life

| SMILES | Activity (Mus musculus) | IC50 (Lysyl oxidase homolog 2 [1]) [nM] | IC50 (Lysyl oxidase homolog 2 [2]) [nM] | IC50 (Lysyl oxidase homolog 1) [nM] | half-life [3] [h] | half-life [4] [h] | bioavailability [5] [%] | bioavailability [6] [%] | half-life [7] [h] | half-life [8] [h] |
| --- | --- | --- | --- | --- | --- | --- | --- | --- | --- | --- |
| CCOC(=O)c1ccc2c(c1)c(-c1cccc(S(=O)(=O)N(C)C)c1)c(C)n2C/C(F)=C/CN.Cl | Non-Toxic | – | – | – | – | – | – | – | – | – |
| Cc1c(-c2cccc(S(=O)(=O)N(C)C)c2)c2cc(C(=O)O)ccc2n1C/C(F)=C/CN.Cl | – | 9 | 6 | 2260 | > 2 | > 1.5 | < 1 | < 1 | > 2 | > 2 |
